The values that follow come from ChEMBL document CHEMBL1681758, “Synthesis and in vitro anti-HSV-1 activity of a novel Hsp90 inhibitor BJ-B11” (Bioorg Med Chem Lett, 2011).

Data set [1] in a line: Cytotoxicity against african green monkey Vero cells by MTT assay. As to conditions: chlorocebus sabaeus. Type of data set: cell-based. In outline: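 Vero cells; MTT viability read-out. CC50 taken as concentration reducing cell viability by 50%. Mean ± SD of three independent experiments.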
In general terms: Formazan colour is commonly taken as a measure of viable cells.

Data set [2] relates to Human alphaherpesvirus 1. Description: Antiviral activity against HSV1 infected in african green monkey Vero cells assessed as inhibition of viral replication by plaque reduction assay. It is filed as functional, organism-based. The settings on record: Human alphaherpesvirus 1, Vero. In outline:
(§1)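 Vero cells; plaque reduction assay at concentrations found non-cytotoxic by MTT. EC50 is the concentration inhibiting 50% of HSV replication. Mean ± SD of three independent experiments.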

Data set [3] deals with Human alphaherpesvirus 2. The data set is described as follows: Antiviral activity against HSV2 infected in african green monkey Vero cells assessed as inhibition of viral replication by plaque reduction assay. It is filed as functional, organism-based. As to conditions: Human alphaherpesvirus 2, Vero. In outline:
as §1
For orientation: Plaque reduction counts the foci of infection that form in a cell layer.

A short description of data set [4]: Therapeutic index, ratio of CC50 for african green monkey Vero cells to EC50 for HSV1. Type of data set: cell-based. The settings on record: read-out: TI. In outline: (§2)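 TI calculated as CC50 (Vero, MTT) divided by EC50 (Vero, plaque reduction) for the respective HSV type.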
Data set [5] is described as follows: Therapeutic index, ratio of CC50 for african green monkey Vero cells to EC50 for HSV2. It is filed as cell-based. As to conditions: read-out: TI. In outline:
as §2

Data set [6] concerns Human alphaherpesvirus 1. The data set is described as follows: Antiviral activity against HSV1 infected in african green monkey Vero cells assessed as reduction of UL54 expression at 1 uM after up to 24 hrs by RT-PCR analysis. Type of data set: functional, organism-based. In outline:
(§3)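 Vero monolayer infected with HSV-1 (MOI = 1) with or without 1 µM compound. RNA extracted at 3, 6 and 12 hpi, reverse transcribed, and serially diluted cDNA used for real-time PCR of UL54, UL52 and UL27. Mean ± SD, n = 3; Student's t-test against untreated controls.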

In data set [7] the test system is Human alphaherpesvirus 1. The data set is described as follows: Antiviral activity against HSV1 infected in african green monkey Vero cells assessed as reduction of UL52 expression at 1 uM after up to 24 hrs by RT-PCR analysis. Type of data set: functional, organism-based. The gist of the method: as §3
The subject of data set [8] is Human alphaherpesvirus 1. The data set is described as follows: Antiviral activity against HSV1 infected in african green monkey Vero cells assessed as reduction of UL27 expression at 1 uM after up to 24 hrs by RT-PCR analysis. Type of data set: functional, organism-based. In outline:
as §3

Data set [9] deals with Human alphaherpesvirus 1. The data set is described as follows: Antiviral activity against HSV1 infected in african green monkey Vero cells assessed as inhibition of virus-induced cytopathic effect. It is filed as functional, organism-based. A general note: Cytopathic effects are the visible damage that an infection or toxin causes in cultured cells.
Data set [10] has as its system Human alphaherpesvirus 2. Description: Antiviral activity against HSV2 infected in african green monkey Vero cells assessed as inhibition of virus-induced cytopathic effect. Type of data set: functional, organism-based.
A further data set relates to Coxsackievirus B3. The data set is described as follows: Antiviral activity against Coxsackievirus B3 infected in african green monkey Vero cells assessed as inhibition of virus-induced cytopathic effect. It is filed as functional, organism-based.
For the next data set, the system named is Human orthopneumovirus. Description: Antiviral activity against Human respiratory syncytial virus infected in african green monkey Vero cells assessed as inhibition of virus-induced cytopathic effect. Type of data set: functional, organism-based.
For the next data set, the system named is Influenza A virus. The data set is described as follows: Antiviral activity against Influenza A virus H1N1 infected in african green monkey Vero cells assessed as inhibition of virus-induced cytopathic effect. Type of data set: functional, organism-based.
The test system of data set [11] is Human alphaherpesvirus 1. The data set is described as follows: Antiviral activity against HSV1 infected in african green monkey Vero cells assessed as log reduction of viral yield at 1 uM treated after 9 hrs post infection by plaque assay. It is filed as functional. In outline:
(§4)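 HSV-1 at MOI = 1 in Vero cells, compound at 1 µM in time-of-addition and time-of-removal schedules. Cultures harvested at 24 hpi; virus yield titrated by plaque assay.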

Data set [12] has as its system Human alphaherpesvirus 1. The data set is described as follows: Antiviral activity against HSV1 infected in african green monkey Vero cells assessed as log reduction of viral yield at 1 uM treated after 24 hrs post infection by plaque assay. Type of data set: functional. In outline:
as §4

Data set [13] concerns Human alphaherpesvirus 1. The data set is described as follows: Antiviral activity against HSV1 infected in african green monkey Vero cells assessed as log reduction of viral yield at 1 uM treated after 6 hrs post infection by plaque assay. Type of data set: functional. In outline: as §4
For data set [14], the system named is Human alphaherpesvirus 1. Description: Antiviral activity against HSV1 infected in african green monkey Vero cells assessed as log reduction of viral yield at 1 uM after drug washout by plaque assay. Type of data set: functional. The gist of the method: as §4
Data set [15] deals with Human alphaherpesvirus 1. Description: Antiviral activity against HSV1 infected in african green monkey Vero cells assessed as inhibition DNA synthesis at 1 uM after 24 hrs by RT-PCR analysis. Type of data set: functional, organism-based. The gist of the method:
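Vero monolayer infected with HSV-1 (MOI = 1) with or without 1 µM compound. DNA extracted at 24 hpi; UL52 quantified by real-time PCR. Mean ± SD, n = 3; Student's t-test against untreated controls.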

Active and inactive are the calls of the source. The rule behind the calls is not given here.

Usually CC50 stands for the concentration giving 50% cytotoxicity. As a reminder, the EC50 is the concentration that produces a half-maximal response. In [1], `Nc1nc2c(ncn2COCCO)c(=O)[nH]1` [ACYCLOVIR] had a CC50 of over 200000 nM. The concentration for a half-maximal effect (EC50) in the data set with Human alphaherpesvirus 1 [2] amounted to 1160 nM; with Human alphaherpesvirus 2 [3], 1720 nM. Moreover, the results for the selectivity ratio in data set [4] and in data set [5] were over 172 and over 116, respectively. For the same compound, in the data set on Human alphaherpesvirus 1 [6], the outcome was inactive. Besides, the result in the data set on Human alphaherpesvirus 1 [7] and in the data set with Human alphaherpesvirus 1 [8] was Active.

On to `CC(=O)OC1CCC(Nc2cc(-n3nc(C)c4c3CC(C)(C)CC4=O)ccc2C(N)=O)CC1` (stereo unspecified), for which the inhibition entry with Human alphaherpesvirus 1 [9], in the data set on Human alphaherpesvirus 2 [10] and with Human alphaherpesvirus 1 [15] was “Active” throughout. The inhibition result in the data set with Coxsackievirus B3, in the data set with Human orthopneumovirus and with Influenza A virus was “inactive” throughout. In [1], this compound registered a CC50 of 35500 nM. Besides, the EC50 in the data set with Human alphaherpesvirus 1 [2] was determined as 420 nM; in the data set with Human alphaherpesvirus 2 [3], 600 nM. Besides, the results for the selectivity ratio in data set [4] and in data set [5] were 84.5 and 59.2, respectively. Further, the PFU/ml is given as 6.67 with Human alphaherpesvirus 1 [11], 7.09 in the data set with Human alphaherpesvirus 1 [12], 7.13 in the data set with Human alphaherpesvirus 1 [13] and 6.14 with Human alphaherpesvirus 1 [14]. Further, the result with Human alphaherpesvirus 1 [6] was inactive. The outcome in the data set on Human alphaherpesvirus 1 [7] and in the data set with Human alphaherpesvirus 1 [8] was Active.
